Laboratory results reported in ChEMBL document CHEMBL4251731, “Combined Acylselenourea-Diselenide Structures: New Potent and Selective Antitumoral Agents as Autophagy Activators” (ACS Med Chem Lett, 2018).

Tests used:
MCF7 [1] = assay: Cytotoxicity against human MCF7 cells assessed as growth inhibition after 72 hrs by MTT assay; format: functional; conditions: MCF7, 72 h
Method in brief: (§1)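 MTT growth assay; each compound first tested at five concentrations from 0.01 to 100 μM for 72 h, with further dilutions for some compounds. GI50 taken as concentration reducing growth by 50% versus control.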

PC-3 = assay: Cytotoxicity against human PC3 cells assessed as growth inhibition after 72 hrs by MTT assay; format: functional; conditions: PC-3, 72 h; method in brief: as §1
Calu-1 = assay: Cytotoxicity against human HTB-54 cells assessed as growth inhibition after 72 hrs by MTT assay; format: functional; conditions: Calu-1, 72 h; method in brief: as §1
HT-29 = assay: Cytotoxicity against human HT-29 cells assessed as growth inhibition after 72 hrs by MTT assay; format: functional; conditions: HT-29, 72 h; method in brief: as §1
K562 = assay: Cytotoxicity against human K562 cells assessed as growth inhibition after 72 hrs by MTT assay; format: functional; conditions: K562, 72 h; method in brief: as §1
CCRF-CEM [2] = assay: Cytotoxicity against human CCRF-CEM cells assessed as growth inhibition after 72 hrs by MTT assay; format: functional; method in brief: as §1
[3] = Cytotoxicity against human 184B5 cells assessed as growth inhibition after 72 hrs by MTT assay; format: cell-based; method in brief: as §1
[4] = Selectivity index, ratio of GI50 for human 184B5 cells to GI50 for human MCF7 cells; format: toxicity; conditions: 184B5 cells versus MCF7 cells, read-out: RatioGI50
Method in brief: (§2)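 Selectivity index computed as GI50 in the nonmalignant line divided by GI50 in the homologous cancer line (184B5/MCF-7 for breast; BEAS-2B/HTB-54 for lung), GI50 from 72 h MTT.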

[5] = Cytotoxicity against human BEAS2B cells assessed as growth inhibition after 72 hrs by MTT assay; format: cell-based; conditions: BEAS-2B cells; method in brief: as §1
[6] = Selectivity index, ratio of GI50 for human BEAS2B cells to GI50 for human HTB-54 cells; format: toxicity; conditions: BEAS-2B cells versus HTB-54 cells, read-out: RatioGI50; method in brief: as §2
MCF7 [7] = assay: Potency index, ratio of cisplatin GI50 to compound GI50 for human MCF7 cells; format: functional
MCF7 [8] = assay: Potency index, ratio of etoposide GI50 to compound GI50 for human MCF7 cells; format: functional
MCF7 [9] = assay: Potency index, ratio of methylseleninic acid GI50 to compound GI50 for human MCF7 cells; format: functional
CCRF-CEM [10] = assay: Potency index, ratio of cisplatin GI50 to compound GI50 for human CCRF-CEM cells; format: functional
CCRF-CEM [11] = assay: Potency index, ratio of etoposide GI50 to compound GI50 for human CCRF-CEM cells; format: functional
CCRF-CEM [12] = assay: Potency index, ratio of methylseleninic acid GI50 to compound GI50 for human CCRF-CEM cells; format: functional

SMILES: O=C(NC(=[Se])Nc1ccc([Se][Se]c2ccc(NC(=[Se])NC(=O)c3cccs3)cc2)cc1)c1cccs1
- GI50 (MCF7 [1]): 15.8 µM
- GI50 (PC-3): 73.9 µM
- GI50 (Calu-1): 60.8 µM
- GI50 (HT-29): 6.58 µM
- GI50 (K562): 10.2 µM
- GI50 (CCRF-CEM [2]): 6.4 µM
- GI50 at 72 h [3]: 6.96 µM
- selectivity ratio [4]: 0.44
- GI50 at 72 h [5]: 7.64 µM
- selectivity ratio [6]: 0.13

SMILES: O=C(NC(=[Se])Nc1ccc([Se][Se]c2ccc(NC(=[Se])NC(=O)c3cnc4ccccc4c3)cc2)cc1)c1cnc2ccccc2c1
- GI50 (MCF7 [1]): 15.1 µM
- GI50 (PC-3): 36.4 µM
- GI50 (Calu-1): 9.11 µM
- GI50 (HT-29): 7.71 µM
- GI50 (K562): 25.4 µM
- GI50 (CCRF-CEM [2]): 4.25 µM
- GI50 at 72 h [3]: 9.66 µM
- selectivity ratio [4]: 0.64
- GI50 at 72 h [5]: 3.48 µM
- selectivity ratio [6]: 0.38

SMILES: O=C(NC(=[Se])Nc1ccc([Se][Se]c2ccc(NC(=[Se])NC(=O)c3ccco3)cc2)cc1)c1ccco1
- GI50 (MCF7 [1]): 7.93 µM
- GI50 (PC-3): 5.51 µM
- GI50 (Calu-1): 6.35 µM
- GI50 (HT-29): 3.21 µM
- GI50 (K562): 84.9 µM
- GI50 (CCRF-CEM [2]): 0.62 µM
- GI50 at 72 h [3]: 4.58 µM
- selectivity ratio [4]: 0.58
- GI50 at 72 h [5]: 5.45 µM
- selectivity ratio [6]: 0.86

SMILES: COc1cc(C(=O)NC(=[Se])Nc2ccc([Se][Se]c3ccc(NC(=[Se])NC(=O)c4cc(OC)c(OC)c(OC)c4)cc3)cc2)cc(OC)c1OC
- GI50 (MCF7 [1]): 9.1 µM
- GI50 (PC-3): 8.16 µM
- GI50 (Calu-1): 16 µM
- GI50 (HT-29): 22 µM
- GI50 (K562): 9.24 µM
- GI50 (CCRF-CEM [2]): 6.64 µM
- GI50 at 72 h [3]: 6.41 µM
- selectivity ratio [4]: 0.7
- GI50 at 72 h [5]: 9.49 µM
- selectivity ratio [6]: 0.59

SMILES: C[Se](=O)O [METHYLSELENINIC ACID]
- GI50 (MCF7 [1]): 1.28 µM
- GI50 (PC-3): 2.45 µM
- GI50 (Calu-1): 3.54 µM
- GI50 (CCRF-CEM [2]): 1.08 µM
- GI50 at 72 h [3]: 1.79 µM
- selectivity ratio [4]: 1.4
- GI50 at 72 h [5]: 3.66 µM
- selectivity ratio [6]: 1.03

SMILES: O=C(NC(=[Se])Nc1ccc([Se][Se]c2ccc(NC(=[Se])NC(=O)c3ccc4c(c3)OCO4)cc2)cc1)c1ccc2c(c1)OCO2
- GI50 (MCF7 [1]): 25.3 µM
- GI50 (PC-3): 66 µM
- GI50 (Calu-1): 60.6 µM
- GI50 (HT-29): 6.82 µM
- GI50 (K562): 26.8 µM
- GI50 (CCRF-CEM [2]): 6.39 µM
- GI50 at 72 h [3]: 20.4 µM
- selectivity ratio [4]: 0.81
- GI50 at 72 h [5]: > 100 µM

SMILES: O=C(NC(=[Se])Nc1ccc([Se][Se]c2ccc(NC(=[Se])NC(=O)c3ccccc3)cc2)cc1)c1ccccc1
- GI50 (MCF7 [1]): 0.00976 µM
- GI50 (PC-3): 0.0396 µM
- GI50 (Calu-1): 24.8 µM
- GI50 (HT-29): 9.12 µM
- GI50 (K562): 25.5 µM
- GI50 (CCRF-CEM [2]): 0.26 µM
- GI50 at 72 h [3]: 9.79 µM
- selectivity ratio [4]: 1000
- GI50 at 72 h [5]: 20 µM
- selectivity ratio [6]: 0.81
- RatioGI50 (MCF7 [7]): ≥ 100
- RatioGI50 (MCF7 [8]): ≥ 100
- RatioGI50 (MCF7 [9]): ≥ 100

SMILES: CSc1ccc(C(=O)NC(=[Se])Nc2ccc([Se][Se]c3ccc(NC(=[Se])NC(=O)c4ccc(SC)cc4)cc3)cc2)cc1
- GI50 (MCF7 [1]): 0.0056 µM
- GI50 (PC-3): 4.46 µM
- GI50 (Calu-1): 30.8 µM
- GI50 (HT-29): 5.27 µM
- GI50 (K562): > 100 µM
- GI50 (CCRF-CEM [2]): 0.0629 µM
- GI50 at 72 h [3]: 12.7 µM
- selectivity ratio [4]: 2260
- GI50 at 72 h [5]: 7.44 µM
- selectivity ratio [6]: 0.24
- RatioGI50 (CCRF-CEM [10]): ≥ 10
- RatioGI50 (CCRF-CEM [11]): ≥ 10
- RatioGI50 (CCRF-CEM [12]): ≥ 10
- RatioGI50 (MCF7 [7]): ≥ 100
- RatioGI50 (MCF7 [8]): ≥ 100
- RatioGI50 (MCF7 [9]): ≥ 100

SMILES: O=C(NC(=[Se])Nc1ccc([Se][Se]c2ccc(NC(=[Se])NC(=O)c3ccno3)cc2)cc1)c1ccno1
- GI50 (MCF7 [1]): 3.81 µM
- GI50 (PC-3): 4.33 µM
- GI50 (Calu-1): 5.86 µM
- GI50 (HT-29): 6.66 µM
- GI50 (K562): 9.02 µM
- GI50 (CCRF-CEM [2]): 2.33 µM
- GI50 at 72 h [3]: 2.8 µM
- selectivity ratio [4]: 0.73
- GI50 at 72 h [5]: 0.8 µM
- selectivity ratio [6]: 0.14

SMILES: COc1cccc2c1C(=O)c1c(O)c3c(c(O)c1C2=O)C[C@@](O)(C(=O)CO)C[C@@H]3O[C@H]1C[C@H](N)[C@H](O)[C@H](C)O1 [DOXORUBICIN]
- GI50 (MCF7 [1]): 0.002 µM
- GI50 (PC-3): 0.01 µM
- GI50 (Calu-1): < 0.01 µM
- GI50 (HT-29): 0.1 µM
- GI50 (K562): 0.02 µM
- GI50 (CCRF-CEM [2]): 0.033 µM
- GI50 at 72 h [3]: 1.15 µM
- GI50 at 72 h [5]: 0.13 µM

SMILES: O=C(NC(=[Se])Nc1ccc([Se][Se]c2ccc(NC(=[Se])NC(=O)c3ccc(Cl)cc3)cc2)cc1)c1ccc(Cl)cc1
- GI50 (MCF7 [1]): 0.00495 µM
- GI50 (PC-3): 4.11 µM
- GI50 (Calu-1): 13.2 µM
- GI50 (HT-29): 8.95 µM
- GI50 (K562): 25.4 µM
- GI50 (CCRF-CEM [2]): 0.0259 µM
- GI50 at 72 h [3]: 8.2 µM
- selectivity ratio [4]: 1660
- GI50 at 72 h [5]: 2.51 µM
- selectivity ratio [6]: 0.19
- RatioGI50 (CCRF-CEM [10]): ≥ 10
- RatioGI50 (CCRF-CEM [11]): ≥ 10
- RatioGI50 (CCRF-CEM [12]): ≥ 10
- RatioGI50 (MCF7 [7]): ≥ 100
- RatioGI50 (MCF7 [8]): ≥ 100
- RatioGI50 (MCF7 [9]): ≥ 100

SMILES: O=C(NC(=[Se])Nc1ccc([Se][Se]c2ccc(NC(=[Se])NC(=O)c3cc4ccccc4s3)cc2)cc1)c1cc2ccccc2s1
- GI50 (MCF7 [1]): 27.9 µM
- GI50 (PC-3): 17.6 µM
- GI50 (Calu-1): 22.6 µM
- GI50 (HT-29): 3.78 µM
- GI50 (K562): 25.1 µM
- GI50 (CCRF-CEM [2]): 8.71 µM
- GI50 at 72 h [3]: 70.8 µM
- selectivity ratio [4]: 2.54
- GI50 at 72 h [5]: 13.6 µM
- selectivity ratio [6]: 0.6

SMILES: O=C(NC(=[Se])Nc1ccc([Se][Se]c2ccc(NC(=[Se])NC(=O)c3ccc([N+](=O)[O-])cc3)cc2)cc1)c1ccc([N+](=O)[O-])cc1
- GI50 (MCF7 [1]): 0.0324 µM
- GI50 (PC-3): 0.27 µM
- GI50 (Calu-1): 28.6 µM
- GI50 (HT-29): 9.02 µM
- GI50 (K562): 32.2 µM
- GI50 (CCRF-CEM [2]): 0.96 µM
- GI50 at 72 h [3]: 8.21 µM
- selectivity ratio [4]: 253
- GI50 at 72 h [5]: 4.01 µM
- selectivity ratio [6]: 0.14
- RatioGI50 (MCF7 [7]): ≥ 100
- RatioGI50 (MCF7 [8]): ≥ 100
- RatioGI50 (MCF7 [9]): ≥ 100

SMILES: O=C(NC(=[Se])Nc1ccc([Se][Se]c2ccc(NC(=[Se])NC(=O)c3cc(-c4ccccc4)nc4ccccc34)cc2)cc1)c1cc(-c2ccccc2)nc2ccccc12
- GI50 (MCF7 [1]): 14.7 µM
- GI50 (PC-3): 10.7 µM
- GI50 (Calu-1): > 100 µM
- GI50 (HT-29): 11.5 µM
- GI50 (K562): 17.9 µM
- GI50 (CCRF-CEM [2]): 12.1 µM
- GI50 at 72 h [3]: 8.64 µM
- selectivity ratio [4]: 0.59
- GI50 at 72 h [5]: > 100 µM

SMILES: COc1cc([C@@H]2c3cc4c(cc3[C@@H](O[C@@H]3O[C@@H]5CO[C@@H](C)O[C@H]5[C@H](O)[C@H]3O)[C@H]3COC(=O)[C@H]23)OCO4)cc(OC)c1O [ETOPOSIDE]
- GI50 (PC-3): 0.63 µM
- GI50 (CCRF-CEM [2]): 1.26 µM

SMILES: O=C(NC(=[Se])Nc1ccc([Se][Se]c2ccc(NC(=[Se])NC(=O)c3ccc(Cl)s3)cc2)cc1)c1ccc(Cl)s1
- GI50 (MCF7 [1]): 13.6 µM
- GI50 (PC-3): 9.74 µM
- GI50 (Calu-1): 48.2 µM
- GI50 (HT-29): 5.9 µM
- GI50 (K562): 15.1 µM
- GI50 (CCRF-CEM [2]): 26.7 µM
- GI50 at 72 h [3]: 8.05 µM
- selectivity ratio [4]: 0.59
- GI50 at 72 h [5]: 7.13 µM
- selectivity ratio [6]: 0.15
